One assay relates to U-87 MG cells. Nature of the assay: Peptide and peptide-platinate activity, modified MTT assay. Format: cell-based. The settings on record: 24 hours, nonlinear curve fitting, n=3. The gist of the method: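 They were plated at 50,000 cells/mL one day before, then exposed to a concentration series of test compound for 24 h. Viability relative to untreated control was read by modified MTT (Aqueous One). IC50 came from nonlinear curve fit. n≥3.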
For orientation: Tetrazolium assays rely on reduction of a dye to a coloured formazan, in cell work by metabolically active cells.

The target in assay [1] is T1, MMP-2 (Homo sapiens, UniProt P08253).
T1 sequence (P08253 110-660): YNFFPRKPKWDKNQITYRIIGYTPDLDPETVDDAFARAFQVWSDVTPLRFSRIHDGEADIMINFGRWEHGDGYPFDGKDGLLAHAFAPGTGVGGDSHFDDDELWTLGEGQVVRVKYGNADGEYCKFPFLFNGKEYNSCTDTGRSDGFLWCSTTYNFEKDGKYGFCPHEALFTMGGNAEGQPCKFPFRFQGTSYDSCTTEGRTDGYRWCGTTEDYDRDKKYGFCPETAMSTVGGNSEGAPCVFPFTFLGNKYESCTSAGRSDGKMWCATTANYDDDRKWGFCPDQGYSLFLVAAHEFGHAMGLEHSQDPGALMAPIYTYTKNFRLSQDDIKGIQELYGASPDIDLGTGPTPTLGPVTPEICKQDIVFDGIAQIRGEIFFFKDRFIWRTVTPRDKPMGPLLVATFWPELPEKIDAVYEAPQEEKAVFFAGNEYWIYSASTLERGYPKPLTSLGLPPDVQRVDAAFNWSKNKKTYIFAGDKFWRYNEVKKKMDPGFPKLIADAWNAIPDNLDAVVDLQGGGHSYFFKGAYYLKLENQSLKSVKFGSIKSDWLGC
The settings on record: cited from earlier work.

In assay [2] the target is T1, MMP-2. In words: Peptide cleavage kinetics with activated MMP-2. Format: biochemical. The settings on record: for Km / kcat: activated MMP-2 10 nM, Tris-HCl protease buffer pH 7.4, HPLC, n=3. The gist of the method: (§1)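 Reactions were stopped at set times with EDTA. Products were resolved by C18 reversed-phase HPLC (30–70% acetonitrile/0.1% TFA gradient, 15 min, 1 mL/min) with fluorescence and photodiode-array detection. Fragments were assigned against synthetic fragment retention times and confirmed by MALDI-MS. n≥3.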

The target of a further assay is MMP-9 (Homo sapiens, UniProt P14780). Nature of the assay: Peptide cleavage kinetics with activated MMP-9. Format: biochemical. The following applies: for Km / kcat: activated MMP-9 10 nM, Tris-HCl protease buffer pH 7.4, HPLC, n=3. The gist of the method: as §1

Read-outs that look alike come from different tables or passages of the source.

Chain of MMP-9 (P14780 107-707 limits assumed): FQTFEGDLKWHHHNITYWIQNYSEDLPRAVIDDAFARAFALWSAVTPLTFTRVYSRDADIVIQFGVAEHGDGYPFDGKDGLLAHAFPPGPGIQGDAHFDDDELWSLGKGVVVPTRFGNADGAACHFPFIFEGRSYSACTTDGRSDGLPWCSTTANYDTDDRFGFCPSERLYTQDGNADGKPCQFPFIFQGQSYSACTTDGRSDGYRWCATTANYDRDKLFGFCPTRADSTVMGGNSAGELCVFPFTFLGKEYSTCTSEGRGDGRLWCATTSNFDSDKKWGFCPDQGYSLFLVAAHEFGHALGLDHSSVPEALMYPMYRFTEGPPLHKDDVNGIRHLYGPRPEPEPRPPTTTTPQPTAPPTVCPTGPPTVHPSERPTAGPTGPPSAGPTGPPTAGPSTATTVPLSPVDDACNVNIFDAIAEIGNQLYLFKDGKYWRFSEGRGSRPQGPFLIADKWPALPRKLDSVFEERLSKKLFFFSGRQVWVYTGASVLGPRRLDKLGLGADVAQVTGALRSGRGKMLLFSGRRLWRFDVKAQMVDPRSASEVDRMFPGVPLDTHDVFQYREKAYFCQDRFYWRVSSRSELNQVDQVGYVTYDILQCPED

One may read the IC50 as the midpoint of a concentration-inhibition curve. In turn, `[Cl][Pt-2]([Cl])([Cl])[Cl].[K+].[K+]` [K2PtCl4, potassium tetrachloroplatinate] yielded an IC50 in the assay with U-87 MG cells of 70.7 ± 15 µM.

For `N.N.[Cl][Pt][Cl]` [cisplatin], the IC50 in the assay with U-87 MG cells is 46.9 ± 15 µM.

In the case of GPAGLLG, at MMP-2 [1], the cleavage site entry was “cleaved between glycine and leucine”.

By Km is commonly meant the concentration of substrate that gives half-maximal velocity. The kcat is the maximal rate divided by the concentration of active sites. K*AGLLC-CONH2: on MMP-2 [2], the Km came to 1400 ± 400 µM and the catalytic constant (kcat) worked out at 0.24 ± 0.08 s⁻¹. Besides, at MMP-9, the Km worked out at 160 ± 100 µM and the kcat is 0.04 ± 0.01 s⁻¹.

For the compound K*PAGLLGC-CONH2, the Km at MMP-2 [2] turned out to be 1000 ± 500 µM; on MMP-9, 400 ± 100 µM. In addition, the kcat came to 10.7 ± 4.8 s⁻¹ on MMP-2 [2] and 9.6 ± 2.1 s⁻¹ at MMP-9. For the same compound, the cleavage site result is “cleaved between glycine and leucine” on MMP-2 [2] (cleaved with MMP-2 for 2 hours, HPLC comparison with synthesized fragment K*PAG); “cleaved between glycine and leucine” at MMP-9 (cleaved with MMP-9 for 2 hours, HPLC comparison with synthesized fragment K*PAG).

These data come from article PMC2592099 (Peptides, 2008).
